# Experimental data from different studies.
# Each line is one published result; the experiments were not run side by side.
# IGF1R: Insulin-like growth factor 1 receptor (IGF1R, Homo sapiens, UniProt P08069)
# IGF1R phosphorylated: Insulin-like growth factor 1 receptor, phosphorylated (IGF1R, Homo sapiens, UniProt P08069)
SMILES,target,read-out,mode,method,concentration,measurement,value
CN(C)C(=O)Cn1cc(-c2nc(C3(c4ccc(-c5cnc(N)nc5)cc4)CC3)no2)cn1,IGF1R,cell-free assay,,competition with immobilised ligand,1 µM,remaining binding,85%
CNc1cccc2cc(C(=O)Nc3ccc(C(=O)O)cc3)c(=O)[nH]c12,IGF1R,enzyme activity,inhibitor,,10 µM,inhibition,5.2%
CN1CC(Oc2cnc(C#N)cc2-c2ccn3nc(NC(=O)C4CC4)cc3c2)C1,IGF1R,enzyme activity,inhibitor,,1 µM,inhibition,9%
CCN(CC)CCNC(=O)c1c(C)[nH]c(/C=C2\C(=O)Nc3ccc(F)cc32)c1C,IGF1R,enzyme activity,inhibitor,,10 µM,inhibition,81%
N#Cc1ccc(Nc2ccc3[nH]c(=O)[nH]c3c2)c(Cl)c1,IGF1R,cell-free assay,,competition with immobilised ligand,1 µM,remaining binding,99%
Cc1ccc(C(=O)NCc2ccsc2)cc1C#Cc1cn(C(C)C)c2ncnc(N)c12,IGF1R phosphorylated,enzyme activity,inhibitor,,1 µM,activity vs control,136%
CNCc1ccc(-c2cc(-c3nc(-c4ccc(S(=O)(=O)C(C)C)cc4)cnc3N)on2)cc1,IGF1R,enzyme activity,inhibitor,,2 µM,inhibition,2%
CNC(=O)c1ccc(Nc2ncc(C(F)(F)F)c(NCc3nccnc3N(C)S(C)(=O)=O)n2)cc1,IGF1R,cell-free assay,,competition with immobilised ligand,0.1 µM,remaining binding,84%
N#CCCc1ccc2c(c1)-c1[nH]c3ccc([N+](=O)[O-])cc3c1CC(=O)N2,IGF1R,cell-free assay,,,0.5 µM,remaining signal,92.2%
CS(=O)(=O)N1CCCC(NC(=O)[C@H](CCC2CCCCC2)NC(=O)c2ccc(CNc3ncnc4c3nnn4-c3ccccc3)cc2)C1 (stereo partly drawn),IGF1R,cell-free assay,,competition with immobilised ligand,0.1 µM,remaining binding,100%
COc1cc2ncnc(Nc3ccc(Oc4ccccc4)c(C)c3C)c2cc1OC,IGF1R,enzyme activity,inhibitor,,1 µM,inhibition,2%
Cc1ccc(C(=O)Nc2ccc(CN3CCN(C)CC3)c(C(F)(F)F)c2)cc1C#Cc1cnc2cccnn12,IGF1R,cell-free assay,,,23.5 nM,remaining signal,84%
O=C1Nc2ccc(Cl)cc2C1=Cc1cc(Cl)c(O)c(Cl)c1,IGF1R,cell-free assay,,,0.5 µM,remaining signal,98.3%
Cc1cc(NC(=O)c2cccc3cc(-c4cccc5[nH]nc(N)c45)ccc23)ccc1F,IGF1R phosphorylated,enzyme activity,inhibitor,,0.1 µM,activity vs control,100%
Cc1nccc(COC(=O)N2C[C@@H]3[C@@H](CNC(=O)c4ccc5[nH]nnc5c4)[C@@H]3C2)n1,IGF1R,cell-free assay,,competition with immobilised ligand,1 µM,remaining binding,93%
COc1cc2nccc(Oc3ccc(NC(=O)c4c5n(n(-c6ccc(F)cc6)c4=O)CCCC5)cc3)c2cc1OC,IGF1R,enzyme activity,inhibitor,,0.1 µM,inhibition,16%
CC/C(=N\NC(=O)NCc1cccc(O)c1)c1ccc(O)c(C)c1O,IGF1R,enzyme activity,inhibitor,,0.1 µM,inhibition,3%
COc1cc(/C=C/C(=O)CC(=O)/C=C/c2ccc(O)c(OC)c2)ccc1O,IGF1R,enzyme activity,inhibitor,,1 µM,activity vs control,99%
CCCS(=O)(=O)Nc1ccc(F)c(C(=O)c2c[nH]c3ncc(-c4ccc(Cl)cc4)cc23)c1F,IGF1R,enzyme activity,inhibitor,,1 µM,inhibition,< 10%
C[C@@H](c1cccc(C#N)c1)n1cc(Cl)cc(C(N)=O)c1=N,IGF1R,cell-free assay,,competition with immobilised ligand,1 µM,remaining binding,96%
O=C(CSc1nc2nccnc2c(=O)n1CCc1ccccc1)Nc1nccs1,IGF1R,enzyme activity,inhibitor,,10 µM,inhibition,12%
